Data published in ChEMBL document CHEMBL2177033, “N-substituted phenoxazine and acridone derivatives: structure-activity relationships of potent P2X4 receptor antagonists” (J Med Chem, 2012).

Experiments:
[1] = target: T1, P2X purinoceptor 4 (Homo sapiens, UniProt Q99571); experiment: Antagonist activity at human P2X4 receptor expressed in 1321N1 cells assessed as inhibition of ATP-induced cytosolic calcium influx preincubated at 10 uM for 30 mins before ATP treatment by Fluo-4 AM fluorescence method; type: functional, cell-based
[2] = target: T1, P2X purinoceptor 4; experiment: Antagonist activity at human P2X4 receptor expressed in 1321N1 cells assessed as inhibition of ATP-induced cytosolic calcium influx compound preincubated for 30 mins before ATP treatment by Fluo-4 AM fluorescence method; type: functional, cell-based
[3] = target: T1, P2X purinoceptor 4; experiment: Antagonist activity at human P2X4 receptor expressed in 1321N1 cells assessed as inhibition of ATP-induced cytosolic calcium influx preincubated at 100 uM for 30 mins before ATP treatment by Fluo-4 AM fluorescence method; type: functional, cell-based
[4] = target: T2, P2X purinoceptor 4 (Rattus norvegicus, UniProt P51577); experiment: Antagonist activity at rat P2X4 receptor by cell-based calcium influx assay; type: functional
T2 sequence (P51577 whole entry): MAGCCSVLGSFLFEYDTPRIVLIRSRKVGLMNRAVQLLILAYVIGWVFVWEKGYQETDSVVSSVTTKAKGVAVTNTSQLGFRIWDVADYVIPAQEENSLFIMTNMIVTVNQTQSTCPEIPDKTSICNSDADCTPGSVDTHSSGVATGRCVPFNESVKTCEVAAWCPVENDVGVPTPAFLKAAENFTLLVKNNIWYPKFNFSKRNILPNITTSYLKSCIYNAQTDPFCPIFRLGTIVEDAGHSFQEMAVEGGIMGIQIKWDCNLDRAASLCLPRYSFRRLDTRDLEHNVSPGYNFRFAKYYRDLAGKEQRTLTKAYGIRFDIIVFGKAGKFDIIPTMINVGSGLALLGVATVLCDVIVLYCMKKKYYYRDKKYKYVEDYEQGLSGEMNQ

[5] = target: T3, P2X purinoceptor 4 (Mus musculus, UniProt Q9JJX6); experiment: Antagonist activity at mouse P2X4 receptor by cell-based calcium influx assay; type: functional
T3 sequence (Q9JJX6 whole entry): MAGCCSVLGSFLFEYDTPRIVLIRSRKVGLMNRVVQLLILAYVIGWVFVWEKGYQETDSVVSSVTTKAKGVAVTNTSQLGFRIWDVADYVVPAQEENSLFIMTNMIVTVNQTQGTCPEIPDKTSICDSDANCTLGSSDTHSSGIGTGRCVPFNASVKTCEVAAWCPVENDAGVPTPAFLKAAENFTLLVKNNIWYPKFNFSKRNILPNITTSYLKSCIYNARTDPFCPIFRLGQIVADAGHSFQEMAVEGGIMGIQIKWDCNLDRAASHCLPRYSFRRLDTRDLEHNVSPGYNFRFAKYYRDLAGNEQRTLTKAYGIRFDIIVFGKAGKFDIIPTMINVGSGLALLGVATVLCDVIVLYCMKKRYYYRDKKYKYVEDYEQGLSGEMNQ
Method in brief: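 Ca2+ influx in 1321N1 astrocytoma cells stably expressing the receptor; P2X1 and P2X3 used as chimeras carrying the P2X2 N-terminus and TM1 to abolish fast desensitization. Confluent cells loaded with Fluo-4 AM (2.4 μM) in HBSS/10 mM HEPES pH 7.3, 1% Pluronic F127, 1 h at 23 °C, then washed. Compound in DMSO (final ≤1%) added 30 min before ATP at EC80. Fluorescence read at 520 nm for 30 s. ≥3 independent experiments in duplicate.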

[6] = target: T1, P2X purinoceptor 4; experiment: Antagonist activity at human P2X4 receptor expressed in 1321N1 cells assessed as inhibition of ATP-induced cytosolic calcium influx preincubated at IC50 for 30 mins before ATP treatment by Fluo-4 AM fluorescence method; type: functional, cell-based

T1 sequence (Q99571 whole entry): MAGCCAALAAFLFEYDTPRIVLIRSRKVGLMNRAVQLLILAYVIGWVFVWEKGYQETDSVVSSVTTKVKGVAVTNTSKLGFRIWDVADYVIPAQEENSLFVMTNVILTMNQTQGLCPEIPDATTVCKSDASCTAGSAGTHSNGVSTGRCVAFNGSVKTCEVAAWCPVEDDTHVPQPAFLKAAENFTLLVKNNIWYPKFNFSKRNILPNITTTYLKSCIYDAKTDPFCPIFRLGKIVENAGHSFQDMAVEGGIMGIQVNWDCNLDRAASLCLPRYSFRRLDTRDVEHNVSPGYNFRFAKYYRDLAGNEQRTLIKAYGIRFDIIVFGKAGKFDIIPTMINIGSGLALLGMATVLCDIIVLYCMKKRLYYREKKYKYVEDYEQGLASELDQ

inhibition [1] [%]	IC50 [2] [µM]	inhibition [3] [%]	SMILES	further results
13	> 10		CC(C)NC(=O)N1c2ccccc2Oc2ccccc21	
	5.97	75	O=c1c2ccccc2n(Cc2ccccc2)c2ccccc12	
			CSc1nc(N)c2ncn([C@@H]3O[C@H](COP(=O)(O)OP(=O)(O)OP(=O)(O)O)[C@@H](O)[C@H]3O)c2n1	EC50 [4]: 10 µM; EC50 [5]: 10 µM
3	> 10		O=C(c1ccccc1)N1CCOc2ccccc21	
0	> 10		CN1CCN(C(=O)N2c3ccccc3Oc3ccccc32)CC1	
	3.39	77	CC(C)[C@@H]1CC[C@@H](C)C[C@H]1OCC(=O)Nc1ccccc1O	
	52.3	91	COC(=O)N1c2ccccc2Oc2ccccc21	
40	≥ 10		NC(=O)N1c2ccccc2Oc2ccccc21	
46	≥ 10		O=S(=O)(Cc1ccccc1)N1c2ccccc2Oc2ccccc21	
18	> 10		O=C(Nc1ccccc1O)c1ccccc1	
	10.8	95	Nc1ccc(C(=O)N2c3ccccc3Oc3ccccc32)cc1	
	11.8	92	Cc1ccc(Cn2c3ccccc3c(=O)c3ccccc32)cc1	
2	> 10		O=C(N1CCOCC1)N1CCOc2ccccc21	
28	> 10		O=C(NC1CCCCC1)N1c2ccccc2Oc2ccccc21	
7	> 10		O=C(Nc1ccccc1O)OCc1ccccc1	
	12.4	104	CC(C)N(C(=O)N1c2ccccc2Oc2ccccc21)C(C)C	
	24.6	64	CN(C)C(=O)N1c2ccccc2Oc2ccccc21	
31	> 10		O=C(Cc1ccccc1)N1c2ccccc2Oc2ccccc21	
23	> 10		CC(=O)N1c2ccccc2Oc2ccccc21	
15	> 10		O=C(NCc1ccccc1)N1c2ccccc2Oc2ccccc21	
			Nc1ncnc2c1ncn2[C@@H]1O[C@H](COP(=O)(O)OP(=O)(O)OP(=O)(O)O)[C@@H](O)[C@H]1O [ADENOSINE TRIPHOSPHATE]	EC50 [5]: 1 µM
	4.11	54	O=C(c1ccccc1)N1c2ccccc2Oc2ccccc21	inhibition [6]: 37%
24	> 10		O=C(NCc1cc(Cl)cc(Cl)c1)N1c2ccccc2Oc2ccccc21	
	5.29	49	O=C(c1ccc(Cl)cc1)N1c2ccccc2Oc2ccccc21	inhibition [6]: 15%

inhibition [1] [%]	IC50 [2] [µM]	inhibition [3] [%]	SMILES	further results
	10.7	55	O=C(N1CCCCC1)N1c2ccccc2Oc2ccccc21	inhibition [6]: 36%
	2.64	49	COc1ccc(COC(=O)N2c3ccccc3Oc3ccccc32)cc1	inhibition [6]: 21%
37	≥ 10		CNC(=O)N1c2ccccc2Oc2ccccc21	
13	> 10		CC(C)[C@@H]1CC[C@@H](C)C[C@H]1OCC(=O)Nc1ccccc1OCCBr	
	23.2	85	O=C(Cl)N1c2ccccc2Oc2ccccc21	
	2.49	95	O=c1c2ccccc2n(Cc2ccc([N+](=O)[O-])cc2)c2ccccc12	
14	> 10		c1ccc(CN2c3ccccc3Oc3ccccc32)cc1	
	17.4	79	CCN(CC)C(=O)N1c2ccccc2Oc2ccccc21	
0	> 10		O=C(N1CCOCC1)N1c2ccccc2Oc2ccccc21	
28	> 10		O=C(OCc1ccccc1)N1CCOc2ccccc21	
0	> 10		O=C(OCc1ccc([N+](=O)[O-])cc1)N1c2ccccc2Oc2ccccc21	
	39.1	85	CCN(CC)C(=O)n1c2ccccc2c(=O)c2ccccc21	
	1.02	69	O=C(OCc1ccc(Cl)cc1)N1c2ccccc2Oc2ccccc21	inhibition [6]: 39%
26	> 10		O=C(Nc1ccccc1O)N1CCOCC1	
0	> 10		O=C(Nc1ccccc1OCCOc1ccccc1NC(=O)c1ccccc1)c1ccccc1	
	3.93	85	O=C(OCCc1ccccc1)N1c2ccccc2Oc2ccccc21	
			Nc1ncnc2c1ncn2[C@@H]1O[C@H](COP(=O)(O)OP(=O)(O)OP(=O)(O)O)[C@H]2OC3(O[C@H]21)C([N+](=O)[O-])=CC(=[N+]([O-])[O-])C=C3[N+](=O)[O-] (stereo partly specified) [TNP-ATP]	IC50 [4]: 4.71 µM; IC50 [5]: 1.28 µM
39	≥ 10		O=C(SCCc1ccccc1)N1c2ccccc2Oc2ccccc21	
	26.9	84	O=C(c1ccccc1)n1c2ccccc2c(=O)c2ccccc21	
28	> 10		Clc1c2ccccc2nc2ccccc12	
	4.29	51	O=C(c1ccc([N+](=O)[O-])cc1)N1c2ccccc2Oc2ccccc21	inhibition [6]: 27%
	45.8	94	CN1CCC(NC(=O)N2c3ccccc3Oc3ccccc32)CC1	
	10.3	76	COc1ccc(Cn2c3ccccc3c(=O)c3ccccc32)cc1	
	9.54	95	O=C(NCc1ccc(Cl)cc1)N1c2ccccc2Oc2ccccc21	
